Measurements: paper PMC7667002 (Drug Design, Development and Therapy, 2020)

Tests used:
[1] = Stability of VEN and ODV in rat plasma under different storage conditions; assay type: in vitro ADME; conditions: for Stability, Accuracy RE (%): n = 6
[2] = In vivo pharmacokinetic study of VEN and ODV in rats with or without vonoprazan; set-up: species or system Sprague-Dawley rats; conditions: rat; for AUC(0-t) / AUC(0-inf) / CL/F / Cmax / MRT last / MRT inf / Tmax / Vd/F / half-life: male, Sprague-Dawley, plasma, po, 20 mg/kg, rat plasma, VEN 20 mg/kg oral; for CL/F: CLz/F; for MRT last: MRT(0-t); for MRT inf: MRT(0-∞); for Vd/F: Vz/F; for half-life: t1/2z
Enzyme kinetics = assay type: in vitro ADME; conditions: rat, rat liver microsomes, pH 7.4
In short: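 Rat liver microsomes (1 mg/mL) were incubated in 100 mM potassium phosphate pH 7.4 with 10 mM NADPH and venlafaxine. After 5 min pre-incubation at 37°C, NADPH started a 30 min reaction, stopped with ice-cold acetonitrile containing diazepam internal standard. ODV formation was quantified by UPLC-MS/MS. Km came from nonlinear regression of velocity versus substrate concentration on duplicate or triplicate determinations.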

rat liver microsomes = assay: Effect of vonoprazan on the metabolism of VEN; assay type: in vitro ADME; conditions: RLMs
In short: (§1)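 Male Sprague–Dawley rat liver microsomes were prepared by differential centrifugation (9000 × g, then 105,000 × g). After 5 min pre-incubation at 37°C, NADPH started a 30 min reaction, stopped with ice-cold acetonitrile. ODV was measured by UPLC-MS/MS against a diazepam internal standard, in triplicate, and analysed by Lineweaver–Burk plots with slope and intercept replots.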

[3] = system: venlafaxine O-demethylation (ODV formation) in rat liver microsomes; no CYP named; assay: Effect of vonoprazan on the metabolism of VEN; assay type: in vitro ADME; conditions: rat, rat liver microsomes, pH 7.4, probe venlafaxine (VEN), 2-16 μM
In short: as §1

[4] = 4°C, 24h, high QC (VEN 300, ODV 60 ng·mL^−1)
[5] = 4°C, 24h, low QC (VEN 3, ODV 0.6 ng·mL^−1)
[6] = Room Temperature, 6h, high QC (VEN 300, ODV 60 ng·mL^−1)
[7] = Room Temperature, 6h, low QC (VEN 3, ODV 0.6 ng·mL^−1)
[8] = −80°C, 7 Days, high QC (VEN 300, ODV 60 ng·mL^−1)
[9] = −80°C, 7 Days, low QC (VEN 3, ODV 0.6 ng·mL^−1)
[10] = + vonoprazan 5 mg/kg oral, 7 days
[11] = + vonoprazan 20 mg/kg oral, 7 days
[12] = VEN 20 mg/kg oral + vonoprazan 5 mg/kg
[13] = VEN 20 mg/kg oral + vonoprazan 20 mg/kg

SMILES: CN(C)CC(c1ccc(O)cc1)C1(O)CCCCC1 (stereo not shown) [ODV, O-desmethylvenlafaxine]
- Stability, Accuracy RE (%) [1, 4]: 108.96%
- Stability, Accuracy RE (%) [1, 5]: 112.11%
- Stability, Accuracy RE (%) [1, 6]: 109.57%
- Stability, Accuracy RE (%) [1, 7]: 107.58%
- Stability, Accuracy RE (%) [1, 8]: 106.85%
- Stability, Accuracy RE (%) [1, 9]: 105.72%
- AUC(0-t) [2, 10]: 221 ± 31.5 ng·h/mL
- AUC(0-t) [2, 11]: 469 ± 68.6 ng·h/mL
- AUC(0-t) ([2]; without vonoprazan (control)): 155 ± 36.6 ng·h/mL
- AUC(0-inf) [2, 10]: 225 ± 31.7 ng·h/mL
- AUC(0-inf) [2, 11]: 492 ± 79.8 ng·h/mL
- AUC(0-inf) ([2]; without vonoprazan (control)): 161 ± 43.5 ng·h/mL
- CL/F [2, 10]: 1510 mL/min/kg
- CL/F [2, 11]: 696 mL/min/kg
- CL/F ([2]; without vonoprazan (control)): 2200 mL/min/kg
- Cmax [2, 10]: 69.7 ± 30.1 ng/mL
- Cmax [2, 11]: 109 ± 13.4 ng/mL
- Cmax ([2]; without vonoprazan (control)): 58.1 ± 14.1 ng/mL
- MRT last [2, 10]: 3.08 ± 0.48 h
- MRT last [2, 11]: 3.92 ± 0.38 h
- MRT last ([2]; without vonoprazan (control)): 2.82 ± 0.55 h
- MRT inf [2, 10]: 3.28 ± 0.49 h
- MRT inf [2, 11]: 4.44 ± 0.52 h
- MRT inf ([2]; without vonoprazan (control)): 3.2 ± 1.16 h
- Tmax [2, 10]: 0.95 ± 0.37 h
- Tmax [2, 11]: 2.6 ± 0.55 h
- Tmax ([2]; without vonoprazan (control)): 0.75 ± 0.18 h
- Vd/F [2, 10]: 260 ± 41.5 L/kg
- Vd/F [2, 11]: 142 ± 30.4 L/kg
- Vd/F ([2]; without vonoprazan (control)): 374 ± 170 L/kg
- half-life [2, 10]: 2.01 ± 0.36 h
- half-life [2, 11]: 2.43 ± 0.75 h
- half-life ([2]; without vonoprazan (control)): 2.05 ± 1.05 h
- Increase of the metabolite (M. R.) compared with control group [2, 12]: 0.87 fold
- Decrease of CLz/F compared with control group [2, 13]: 68.33%
- Decrease of Vz/F compared with control group [2, 13]: 62.08%
- Elevation of Cmax compared with control group [2, 13]: 0.88 fold
- Elevation of Tmax compared with control group [2, 13]: 2.46 fold
- Increase of AUC(0-∞) compared with control group [2, 13]: 2.05 fold
- Increase of MRT(0-∞) compared with control group [2, 13]: 0.39 fold
- Increase of the metabolite (M. R.) compared with control group [2, 13]: 1.34 fold

SMILES: COc1ccc(C(CN(C)C)C2(O)CCCCC2)cc1 (stereo not shown) [VEN, Venlafaxine]
- Km at 30 min (Enzyme kinetics): 8.28 µM
- Stability, accuracy range over three QC levels and three storage conditions ([1]; 4°C 24 hours, room temperature 4 hours, −80°C 7 days): 99.68–111.18%
- Stability, Accuracy RE (%) [1, 4]: 106.95%
- Stability, Accuracy RE (%) [1, 5]: 108.99%
- Stability, Accuracy RE (%) [1, 6]: 102.08%
- Stability, Accuracy RE (%) [1, 7]: 102.90%
- Stability, Accuracy RE (%) [1, 8]: 105.33%
- Stability, Accuracy RE (%) [1, 9]: 99.68%
- AUC(0-t) [2, 10]: 689 ± 161 ng·h/mL
- AUC(0-t) [2, 11]: 1910 ng·h/mL
- AUC(0-t) ([2]; without vonoprazan (control)): 260 ± 102 ng·h/mL
- AUC(0-inf) [2, 10]: 694 ± 163 ng·h/mL
- AUC(0-inf) [2, 11]: 1920 ng·h/mL
- AUC(0-inf) ([2]; without vonoprazan (control)): 261 ± 101 ng·h/mL
- CL/F [2, 10]: 500 mL/min/kg
- CL/F [2, 11]: 192 mL/min/kg
- CL/F ([2]; without vonoprazan (control)): 1460 mL/min/kg
- Cmax [2, 10]: 261 ± 110 ng/mL
- Cmax [2, 11]: 525 ± 115 ng/mL
- Cmax ([2]; without vonoprazan (control)): 127 ± 41.5 ng/mL
- MRT last [2, 10]: 2.44 ± 0.3 h
- MRT last [2, 11]: 3.28 ± 0.52 h
- MRT last ([2]; without vonoprazan (control)): 2.09 ± 0.18 h
- MRT inf [2, 10]: 2.52 ± 0.43 h
- MRT inf [2, 11]: 3.36 ± 0.56 h
- MRT inf ([2]; without vonoprazan (control)): 2.12 ± 0.17 h
- Tmax [2, 10]: 0.95 ± 0.37 h
- Tmax [2, 11]: 2.6 ± 0.55 h
- Tmax ([2]; without vonoprazan (control)): 0.7 ± 0.21 h
- Vd/F [2, 10]: 62.1 ± 15.4 L/kg
- Vd/F [2, 11]: 19.9 ± 7.19 L/kg
- Vd/F ([2]; without vonoprazan (control)): 187 ± 130 L/kg
- half-life [2, 10]: 1.48 ± 0.46 h
- half-life [2, 11]: 1.28 ± 0.53 h
- half-life ([2]; without vonoprazan (control)): 1.39 ± 0.32 h
- Decrease of Clz/F compared with control group [2, 12]: 65.73%
- Increase of Cmax compared with control group [2, 12]: 1.05 fold
- Decrease of CLz/F compared with control group [2, 13]: 86.87%
- Decrease of Vz/F compared with control group [2, 13]: 89.35%
- Elevation of Cmax compared with control group [2, 13]: 3.12 fold
- Elevation of Tmax compared with control group [2, 13]: 2.71 fold
- Increase of AUC(0-∞) compared with control group [2, 13]: 6.37 fold
- Increase of MRT(0-∞) compared with control group [2, 13]: 0.58 fold

SMILES: CNCc1cc(-c2ccccc2F)n(S(=O)(=O)c2cccnc2)c1 [Vonoprazan]
- Inhibition mechanism on VEN metabolism (rat liver microsomes; competitive plus non-competitive): mixed inhibition
- Ki’ (inhibition of VEN metabolism) (rat liver microsomes; mixed inhibition, Lineweaver-Burk): 11.29 µM
- Ki (rat liver microsomes; read-out: Ki (inhibition of VEN metabolism), mixed inhibition, Lineweaver-Burk): 23.1 µM
- IC50 at 30 min [3]: 5.54 µM
